HKDC1 inhibitor – HKDC1 (human) hexokinase inhibition. actives 0.16% (n = 340,000). inhibition, % at 20 µM. recombinant HKDC1, G6PDH/diaphorase resazurin coupled fluorescence;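 active = inhibition above about 35% when tested at 20 µM, limit read from the data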
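Test system: recombinant HKDC1 (HK5) hexokinase enzyme, produced in-house / Doses: 20 µM test compound, 1% DMSO / Timing: 90 min, room temperature / Detection: G6PDH/diaphorase-coupled fluorescence, 1 mM NADP, 100 µM resazurin, 525/613 nm / Control set: DMSO wells with and without enzyme mix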
Redox H2O2 prof – compounds producing H2O2 with reducing agent – biochemical, NIH compound library profiling, artefact control for MLSCN library redox annotation, primary screen | activation, % at 10 µM | DTT-dependent redox cycling H2O2, phenol red/HRP absorbance; 100% = 100 µM peroxide control, 0% = buffer | actives 0.03% (n = 200,000) | AID 878;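 active = activation of at least 50% relative to the plate's high and low controls in the primary single-dose screen; inactive = activation below 50%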;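 also: compound incubated with DTT at 0.8 mM final as the reducing agent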
GSTO1 inh – counter-screen for RBBP9 inhibitors: inhibitors of human GSTO1; P78417; AID 1974; inhibition, % at 5.96 µM; actives 1.1% (n = 300,000); recombinant GSTO1, activity-based probe fluorescence polarization;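 active = inhibition above the campaign mean inhibition plus 3 SD, cut at about 35% in these data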
Target sequence (P78417 whole entry, looked up): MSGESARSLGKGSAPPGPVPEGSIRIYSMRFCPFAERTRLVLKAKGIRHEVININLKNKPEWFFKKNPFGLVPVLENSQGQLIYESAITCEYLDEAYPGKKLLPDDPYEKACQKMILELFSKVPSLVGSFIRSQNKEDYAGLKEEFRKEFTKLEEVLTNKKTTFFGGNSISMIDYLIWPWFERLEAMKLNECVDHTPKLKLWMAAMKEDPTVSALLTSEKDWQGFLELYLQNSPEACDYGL
SUMO HTRF inh – inhibitors of human SUMOylation (UBC9); P63279; inhibition, % at 35 µM; HTRF SUMOylation assay, SAE1/SAE2 + UBC9, in vitro; actives 0.36% (n = 290,000); in the data active = inhibition above about 50%, passing the limit was not always enough; inconclusive = no clear call, values can overlap the other calls
Target sequence (P63279 whole entry, looked up): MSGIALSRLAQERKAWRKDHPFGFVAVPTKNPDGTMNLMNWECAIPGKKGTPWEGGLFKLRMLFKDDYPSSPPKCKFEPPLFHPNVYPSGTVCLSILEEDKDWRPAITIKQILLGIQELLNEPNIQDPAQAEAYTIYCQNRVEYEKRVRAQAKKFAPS
Apaf1 inhib – inhibitors of human Apaf-1 apoptosome. O14727. reconstituted apoptosome caspase-3 activity, DEVD-Rh110 fluorescence. inhibition, % at 20 µM. actives 0.71% (n = 330,000). AID 489030; active = inhibition of at least 40% at 20 µM
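Material: reconstituted apoptosome with Apaf-1, cytochrome c, caspase-9, procaspase-3, dATP / Buffer or medium: pH 7.5 Hepes buffer with CHAPS, BSA, DTT / Also added: cytochrome c with DEVD-Rh110 / Schedule: compound with Apaf-1, dATP, procaspase-3 30 min, then 50 min reaction, room temperature / Technique: rhodamine 110 fluorescence at Ex 480/Em 540 nm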
Apaf-1 inh conf – confirmation of Apaf-1 inhibitors. inhibition, % at 20 µM. actives 25% (n = 1,800). reconstituted apoptosome, caspase-3 DEVD-Rh110 fluorescence. AID 504614. shares compounds with Apaf1 inhib;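 active = mean inhibition of at least 40% at 20 µM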
Rh110 interf inh – Rh110 signal interference in Apaf-1 inhibitor counter-screen. shares compounds with Apaf1 inhib. Rh110 fluorescence interference, quenched caspase reaction. activation (fluorescence interference), % at 20 µM. 1,800 tested, under 10 active;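 active = signal rise of 40% or more at 20 µM, treated as a fluorescence artifact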
Apaf1 inh interf – shows fluorescence interference in the Apaf-1 inhibitor assay format; shares compounds with Apaf1 inhib; fluorescence interference counterscreen, Apaf-1 assay format; IC50, µM; 460 tested, under 10 active; AID 588538; call rule not given here
A number is an active result; 0 = inactive; ? = inconclusive; - = no result given. The list is not random: actives were taken first. Their share in the collection is about 1.4%.

SMILES	HKDC1 inhibitor	Redox H2O2 prof	GSTO1 inh	SUMO HTRF inh	Apaf1 inhib	Apaf-1 inh conf	Rh110 interf inh	others
COc1cc(/C=N/N=C(N)N)ccc1OCc1ccc(Cl)cc1	0	0	0	0	40	0	0
O=C(Cc1cccc(C(F)(F)F)c1)OCC(=O)N1CCN(S(=O)(=O)c2ccc(Cl)cc2)CC1	0	-	0	-	51.1	0	0
COc1ccccc1N1CCN(C(c2cccs2)C(C)NS(=O)(=O)c2ccccc2)CC1 (configuration not stated)	0	0	0	0	55	46	0	Apaf1 inh interf=0
C/C=N/NC(=O)c1cc(Br)ccc1O	0	0	0	0	57	0	0
CN(C)CCCNC(=O)C[C@H]1C[C@H](C(=O)N2CCCCC2)[C@@]2(CCc3ccccc3)c3[nH]c4cc(-c5ccco5)ccc4c3CCN2C1=O	0	-	-	-	72	0	0
CCC(C)Sc1ccc(-c2nc3cnccn3c2NC2CCCCC2)cc1 (configuration not stated)	0	-	0	-	45	0	0
CC12CCC(=O)N1C(C(=O)Nc1ccccc1N1CCCC1)CS2 (configuration not stated)	0	-	-	-	-	-	-
CC(=O)N1CCN(c2ccc(NCc3ccc(-c4cccc(Cl)c4)o3)cc2)CC1	0	-	-	-	43	0	0
CCN(Cc1ccccc1)S(=O)(=O)c1ccc(C(=O)N(CCCN(C)C)c2nc3ccc(F)cc3s2)cc1	0	-	0	0	0	-	-
COC(=O)C(CO)Nc1ncnc2onc(-c3ccc(F)cc3)c12 (configuration not stated)	0	-	0	0	0	-	-
CCOc1ccccc1N1CSC2=C(C#N)C(c3c(OC)ccc4ccccc34)CC(=O)N2C1 (configuration not stated)	0	0	0	0	41	0	0
Cc1oncc1-c1csc(-c2ccccc2Cl)n1	0	0	0	0	0	-	-
COc1ccc2c(c1)Cc1sc(NC(=O)c3ccco3)nc1-2	0	0	0	0	85	56	0	Apaf1 inh interf=0
CC12CCC(=O)N1C(C(=O)Nc1ccccc1N1CCCCC1)CS2 (configuration not stated)	0	-	-	-	48.1	0	0
CC(C)(C)OC(=O)[C@H](Cc1ccccc1)NC(=O)c1nc[nH]c1C(=O)N[C@@H](CCCCN)C(=O)OC(C)(C)C	0	-	-	-	51	0	0
COc1ccc2c(c1)Cc1sc(NC(=O)c3cccnc3)nc1-2	0	0	0	90	89	0	0
COc1ccc(C(CNC(=O)c2cccn2C)N2CCOCC2)cc1 (configuration not stated)	0	-	-	-	47	0	0
Cn1cc(S(=O)(=O)N2CCCC2)cc1C(=O)N1CCN(c2ccccc2)CC1	0	-	0	0	0	-	-
CC1=CC2=NC(=O)/C(=C/c3cccn3Cc3ccccc3)C(=N)N2O1	0	-	0	0	0	-	-
Cc1c(N(C)S(=O)(=O)c2cc(C(=O)NCC3CCCO3)ccc2Cl)c(=O)n(-c2ccccc2)n1C (configuration not stated)	0	-	0	-	0	-	-
Cc1cc2cc(CNC(=O)Nc3cccc(Cl)c3)ccc2n1C	0	0	0	0	49	0	0
COc1ccc(NS(=O)(=O)c2cccc(C(=O)NNC(=O)c3cc(C)oc3C)c2)cc1	0	0	0	0	0	-	-
CNC(=O)[C@@H]1CCC(=O)N1	0	-	-	-	0	-	-
CN(C(=O)COC(=O)c1cc([N+](=O)[O-])ccc1Cl)c1ccccc1	0	-	0	0	0	-	-
CCOC(=O)c1c(C)c2c(=O)[nH]cnc2n1-c1ccccc1	0	-	0	0	58	0	0
SMILES	HKDC1 inhibitor	Redox H2O2 prof	GSTO1 inh	SUMO HTRF inh	Apaf1 inhib	Apaf-1 inh conf	Rh110 interf inh	others
CN(C)S(=O)(=O)c1cccc(NC(=S)Nc2cc(Cl)cc(Cl)c2)c1	0	0	0	0	0	-	-
CC(=O)OC(C(=O)NCCN1CCOCC1)c1c(F)cccc1F (configuration not stated)	0	0	0	0	0	-	-
CCN(Cc1ccccc1)S(=O)(=O)c1ccc(C(=O)N(CCCN(C)C)c2nc3cc(OC)ccc3s2)cc1	0	-	0	-	40	0	0
Cc1ccc(NC(=O)c2ncn(CC(=O)N[C@H](CO)Cc3c[nH]c4ccccc34)n2)cc1C	0	-	-	-	74.3	0	0
O=c1[nH]c(CN2CCc3ccccc3C2)nc2ccccc12	0	0	0	0	65	0	0
C[C@]12c3[nH]c4cc(-c5ccco5)ccc4c3CCN1C(=O)[C@@H](CC(=O)NCCCn1ccnc1)C[C@@H]2C(=O)N1CCCCC1	0	-	-	-	0	-	-
c1ccc2c(c1)ncc1cccn12	0	0	0	0	0	-	-
COc1ccc(OC)c(NC(=O)COC(=O)COc2ccc(Nc3ccccc3)cc2)c1	0	-	-	-	0	-	-
CCOc1ccc(-n2nnnc2SCC(=O)Nc2cccc(O)c2)cc1	0	-	0	0	0	-	-
CCOC(=O)c1cc(-c2ccc(/C=N\n3cnnc3)o2)ccc1Cl	0	0	0	0	0	-	-
CC(C)CCN1CC(=O)N2[C@@H](Cc3c([nH]c4ccccc34)C2(C)C)C1=O	0	-	-	0	0	-	-
Cc1cc(OCCCCn2ccnc2)cc(C)c1Cl	0	0	0	0	0	-	-
NC1=NC[C@H](Cc2ccccc2)N1CCc1cc(C(F)(F)F)cc(C(F)(F)F)c1	0	-	0	0	54	0	0
O=C(NCCc1ccccc1)c1ccc2nc(-c3ccco3)c(-c3ccco3)nc2c1	0	0	46	0	46	0	0
COc1cccc(NC(=S)NCc2ccc3c(c2)cc(C)n3C)c1	0	0	-	0	-	-	-
Cc1ccc(OCC(=O)N/N=C\c2c(C)n(C)c3ccccc23)c([N+](=O)[O-])c1	0	0	0	0	42.0	0	0
Oc1cc(NCCN2CCOCC2)cc2cccnc12	0	-	-	-	92.3	79.6	0	Apaf1 inh interf=0
CN(C)CCCNC(=S)NCC(c1ccc(Cl)cc1Cl)c1c[nH]c2ccccc12 (configuration not stated)	0	-	0	0	41.2	0	0
CC1(OC(=O)c2ccc(Cl)nc2)C(=O)C=C2C=C(c3ccsc3)OC=C2C1=O (configuration not stated)	-	-	0	-	0	-	-
CCN(CCO)c1ccc(NC(=S)Nc2cccc(S(=O)(=O)N(C)C)c2)cc1	0	0	0	0	42.9	0	0
O=C(O)c1cc(-c2ccc(/C=C3\NC(=O)N(c4ccccc4)C3=O)o2)ccc1Cl	0	-	0	0	0	-	-
CC(=O)Nc1cc(C)ns1	0	-	-	-	-	-	-

Screening results as filed in PubChem.
